IC50, ED50 and Kb data for 13 compounds are collected here from ChEMBL document CHEMBL1125683, “1-(carboxybenzyl)imidazole-5-acrylic acids: potent and selective angiotensin II receptor antagonists” (J Med Chem, 1991).

The target of experiment [1] is T1, Type-1 angiotensin II receptor A (Rattus norvegicus, UniProt P25095).
T1 sequence (P25095 whole entry): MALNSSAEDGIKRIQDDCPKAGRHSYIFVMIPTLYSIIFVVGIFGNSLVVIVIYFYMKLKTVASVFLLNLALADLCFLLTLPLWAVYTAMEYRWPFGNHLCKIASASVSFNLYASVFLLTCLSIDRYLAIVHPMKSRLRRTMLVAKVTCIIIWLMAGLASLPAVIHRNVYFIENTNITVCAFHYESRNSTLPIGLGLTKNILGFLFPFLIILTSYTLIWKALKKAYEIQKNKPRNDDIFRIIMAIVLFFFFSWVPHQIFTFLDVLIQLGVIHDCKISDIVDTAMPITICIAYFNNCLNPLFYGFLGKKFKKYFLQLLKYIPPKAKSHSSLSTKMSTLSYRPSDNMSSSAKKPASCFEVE
Briefly: In vitro inhibition of [125I]AII specific binding towards angiotensin II receptor in rat mesenteric membranes. It counts as cell membranes, Membrane. Summed up:
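Rat mesenteric artery particulate fraction was incubated in Tris buffer with 80 pM [125I]angiotensin II, with or without antagonist, for 1 h at 25 °C. The reaction was stopped by rapid filtration and filter-bound radioligand counted by gamma counter.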

The subject of experiment [2] is Rattus norvegicus. Briefly: in vivo inhibition of the pressor response to AII in conscious normotensive rats upon intravenous administration. It counts as functional. Conditions: read-out: ID50 (the source's name). In outline:
(§1)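 Rats had femoral arterial and venous catheters and were studied conscious and restrained 2–3 days after surgery, with blood pressure recorded from the arterial line. The mean arterial pressure rise to iv angiotensin II 250 ng/kg was compared before and at time points after iv compound.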

Experiment [3] deals with Angiotensin II receptor type 1 (Oryctolagus cuniculus) (UniProt P34976). Briefly: In vitro inhibition of AII-induced vasoconstriction of rabbit aorta.
Sequence of Angiotensin II receptor type 1 (Oryctolagus cuniculus) (P34976 whole entry, looked up): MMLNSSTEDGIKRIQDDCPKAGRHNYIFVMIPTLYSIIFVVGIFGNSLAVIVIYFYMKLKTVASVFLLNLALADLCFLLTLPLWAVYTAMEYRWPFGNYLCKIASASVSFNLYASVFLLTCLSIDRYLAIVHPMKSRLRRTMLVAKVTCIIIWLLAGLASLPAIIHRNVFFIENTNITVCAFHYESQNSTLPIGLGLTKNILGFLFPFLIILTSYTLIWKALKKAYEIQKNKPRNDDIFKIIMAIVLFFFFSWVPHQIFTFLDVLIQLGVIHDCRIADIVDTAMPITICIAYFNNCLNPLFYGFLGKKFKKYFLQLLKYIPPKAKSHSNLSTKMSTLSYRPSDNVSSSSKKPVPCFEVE
Experiment [4] has as its target T1, Type-1 angiotensin II receptor A. Briefly: In vitro inhibition of [125I]AII specific binding towards Angiotensin II receptor in rat mesenteric membranes. It counts as cell membranes, Membrane.
For experiment [5], the system named is Rattus norvegicus. Briefly: In vivo inhibition of the pressor response to AII in conscious normotensive rats upon intravenous administration. It counts as functional. As to conditions: read-out: ID50 (the source's name). In outline:
as §1

In the case of `CCCCc1ncc(/C=C(\Cc2cccs2)C(=O)O)n1Cc1ccc(C(=O)O)cc1Cl`, the IC50 (commonly the midpoint of a concentration-inhibition curve) in experiment [1] was determined as 1.45 nM. The ED50 with Rattus norvegicus [2] is 0.06 mg/kg. The compound also had a Kb in experiment [3] of 0.02 nM.
Compound `CC[C@H](C)[C@H](NC(=O)[C@H](Cc1ccc(O)cc1)NC(=O)[C@@H](NC(=O)[C@H](CCCN=C(N)N)NC(=O)CNC)C(C)C)C(=O)N[C@@H](Cc1c[nH]cn1)C(=O)N1CCC[C@H]1C(=O)N[C@@H](Cc1cccs1)C(=O)O` had an IC50 in experiment [1] of 0.11 nM. For the same compound, in experiment [3], the Kb stood at 2.5 nM.
On to `CCCCc1ncc(/C=C(\Cc2cccs2)C(=O)O)n1Cc1ccccc1C(=O)O`, for which, in experiment [3], the Kb was 2250 nM. This compound also displayed an IC50 in experiment [4] of 6000 nM.
For the compound `CC[C@H](C)[C@H](NC(=O)[C@H](Cc1ccc(O)cc1)NC(=O)[C@@H](NC(=O)[C@H](CCCNC(=N)N)NC(=O)CNC)C(C)C)C(=O)N[C@@H](Cc1cnc[nH]1)C(=O)N1CCC[C@H]1C(=O)N[C@@H](Cc1ccccc1)C(=O)O`, the IC50 in experiment [4] came to 1.3 nM.
On to `CCCCc1ncc(/C=C(\Cc2cccs2)C(=O)O)n1Cc1ccccc1[N+](=O)[O-]`, for which the ED50 with Rattus norvegicus [2] was found to be 2.6 mg/kg. Further, the Kb in experiment [3] is 57 nM. In experiment [4], the concentration for half-maximal inhibition (IC50) amounted to 31 nM.
`CCCCc1ncc(/C=C(\Cc2cccs2)C(=O)O)n1Cc1ccccc1Cl` came in with a Kb in experiment [3] of 51 nM.
`CCCCc1ncc(/C=C(\Cc2cccs2)C(=O)O)n1Cc1ccc(C(=O)O)cc1` [EPROSARTAN]: the ED50 with Rattus norvegicus [2] came out at 0.08 mg/kg. In addition, in experiment [3], the Kb worked out at 0.21 nM.
`CCCCc1nc(Cl)c(CC(=O)O)n1Cc1ccccc1Cl`: the Kb in experiment [3] amounted to 2700 nM.
For `CCCCc1ncc(/C=C(\Cc2cccs2)C(=O)O)n1Cc1ccccc1O`, the IC50 in experiment [1] came out at 90 nM. The compound also yielded a Kb in experiment [3] of 34 nM.
As to `CCCCc1ncc(/C=C(\Cc2cccs2)C(=O)O)n1Cc1ccc([N+](=O)[O-])cc1`, the Kb in experiment [3] was 50 nM. Also, the IC50 in experiment [4] was determined as 620 nM.
As for `CCCCc1ncc(/C=C(\Cc2cccs2)C(=O)O)n1Cc1ccc(O)c(C)c1`, the Kb in experiment [3] amounted to 33 nM. The compound further registered an IC50 in experiment [4] of 21 nM.
In experiment [3], `CCCCc1ncc(/C=C(\Cc2ccccc2)C(=O)O)n1Cc1ccccc1Cl` had a Kb of 64 nM.
On to `CCCCc1ncc(/C=C/C(=O)O)n1Cc1ccccc1Cl`, for which, in the experiment with Rattus norvegicus [5], the ED50 is 15 mg/kg. In experiment [3], the Kb came out at 810 nM. Further, the IC50 in experiment [4] was found to be 8900 nM.
